Reference: PubChem BioAssay
Inconclusive results are not listed.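 The calls were made as follows, unless noted: active = viability increase at or above a cutoff of the median across tested compounds plus 3 SD (cut at about 8.5% in these data, passing the limit was not always enough); inconclusive = some gains above the cutoff, reason not given; inactive = the rest.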

Columns and labels:
[1] = S. cerevisiae growth inhibition in permissive medium (OD615), pilot counter-assay for S. cerevisiae lifespan shortening project, permissive growth control (AID 705;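 active = growth inhibition above 25% in both replicates, a cutoff set 3 SD above the mean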); conditions: OD615, 24 h, at 10 µM, stronger effect = higher value
In short: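 System: engineered DeaD yeast; Medium: permissive raffinose/galactose medium; Compound dosing: 10 µM single dose, 0.25% DMSO; Incubation: 4 h cell pre-growth, 24 h exposure at 30 °C; Technique: OD at 615 nm; Evaluation: growth inhibition from lowered OD615 after 24 h.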

[2] = S. cerevisiae growth inhibition in restrictive medium, OD615, pilot screen, restrictive growth control, yeast lifespan reduction project (AID 706;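 active = growth inhibition above a set limit, 3 SD over mean compound inhibition, in both replicates, cut at about 43% in these data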;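 also: modified DeaD lifespan yeast strain shifted to restrictive glucose medium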); conditions: OD615, 48 h, at 10 µM, stronger effect = higher value
In short: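 Material: modified S. cerevisiae; buffer or medium: CSMM-D glucose medium; doses: one concentration, 10 µM final, 0.25% DMSO; incubation: 48 h compound exposure at 30 °C; detection: optical density at 615 nm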

[3] = doxorubicin toxicity protection in MRP-1 cells – H69AR cells, CellTiter-Glo, duplicate, MRP-1 activator project, pilot screen (AID 807); conditions: H69AR viability with doxorubicin, CellTiter-Glo luminescence; at 10 µM; stronger effect = higher value;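 also: compound pretreatment 18-22 h then 72 h combined with doxorubicin; 0% = doxorubicin alone and 100% = vehicle without doxorubicin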
[4] = viability of HCT116 without oncogenic beta-catenin – human colon tumor cells, pilot screen (AID 823;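 active = cell viability at or below a set limit in both duplicate runs, the limit being the all-compound median minus 4 SD, cut at about 23% in these data, passing the limit was not always enough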;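 also: 0% = wells killed by 20 µM Hyamine and 100% = untreated DMSO cell wells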); conditions: HCT116 beta-catenin knockout viability, CellTiter-Glo, 60 h; at 10 µM; stronger effect = lower value
[5] = viability of PTEN-null HCT116 cells – cell-based, HCT116 clonal line, CellTiter-Glo, pilot screen (AID 824;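 active = viability at or below 27.92% in each of two runs, the all-compound median minus 4 SD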;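 also: 0% = 20 µM Hyamine control and 100% = vehicle cell control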); conditions: HCT116 PTEN-deleted viability, 60 h, at 10 µM, stronger effect = lower value
[6] = RAM pathway blockade in budding yeast – dse1pr::URA3 reporter, 5-FOA selection, pilot screen (AID 869;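 active = inhibition over a set limit, the all-compound mean plus 3 SD, in both replicate runs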;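 also: 0% = DMSO wells with no growth and 100% = 10 µM 1-NA-PP1 with full growth; RAM network block rescues cells from 5-FOA so hits raise OD615 growth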); conditions: S. cerevisiae dse1pr::URA3 5-FOA growth, OD615, 2 d; at 10 µM; stronger effect = higher value; strain carries analog-sensitive mutant Cbk1 kinase
[7] = RAM signaling pathway blockade in yeast – S. cerevisiae, Pdr1DBD-CYC8 efflux-inhibited sensitized strain, primary screen (AID 1298;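 active = RAM network inhibition above 8.4% in each of two replicates, 3 SD over the compound average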;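 also: 0% = DMSO untreated cells without growth and 100% = 10 µM 1-NA-PP1 full growth; higher means more yeast growth rescued from 5-FOA killing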); conditions: S. cerevisiae cbk1-as DSE1-URA3 strain, 5-FOA growth OD615, 2 d; at 50 µM; stronger effect = higher value

Cn1c(SCCSc2nnc(-c3ccccc3)n2C)nnc1-c1ccccc1
inactive: growth inhibition [1] -12.1% | growth inhibition [2] 8.02% | viability increase [3] -0.26% | viability [4] 97.4% | viability [5] 93.8% | inhibition [6] 1.62% | RAM network inhibition [7] 5.17%

CCOC(=O)C1=C(C)NC(=O)NC1c1ccc(N(CC)CC)cc1 (stereo unspecified)
inactive: growth inhibition [1] -11.1% | growth inhibition [2] -3.54% | viability increase [3] -1.3% | viability [4] 97.5% | viability [5] 99.3% | inhibition [6] 1.44% | RAM network inhibition [7] 1.67%

COc1cccc(N(CC(=O)Nc2cccc(C(C)=O)c2)S(C)(=O)=O)c1
inactive: growth inhibition [1] -9.21% | growth inhibition [2] -2.52% | viability increase [3] -0.61% | viability [4] 101% | viability [5] 93.7% | inhibition [6] 1.08% | RAM network inhibition [7] 5.87%

CC(=O)NC(CCS(C)(=O)=O)C(=O)Nc1ccc(Cl)c(Cl)c1 (stereo unspecified)
inactive: growth inhibition [1] -4.26% | growth inhibition [2] -6.39% | viability increase [3] -1.98% | viability [4] 96.9% | viability [5] 89.6% | inhibition [6] 1.11% | RAM network inhibition [7] 1.53%

COc1ccc(N2Cc3cccc(C(=O)NC(C)CCc4ccco4)c3C2=O)cc1 (stereo unspecified)
inactive: growth inhibition [1] -3.44% | growth inhibition [2] -3.73% | viability increase [3] 3.67% | viability [4] 95.3% | viability [5] 95.3% | inhibition [6] 1.92% | RAM network inhibition [7] 7.29%

Cn1cccc1Cc1nnc(SCC(=O)N2CCCCCC2)n1CCc1ccccc1
inactive: growth inhibition [1] 10% | growth inhibition [2] 25.7% | viability increase [3] -1.8% | viability [4] 95.2% | viability [5] 96.1% | inhibition [6] 2.48% | RAM network inhibition [7] 2.94%

OCCOCCn1c(-c2ccccc2)nc(=S)c2c1CCCC2
inactive: growth inhibition [1] -3.65% | growth inhibition [2] 14.6% | viability increase [3] -0.07% | viability [4] 102% | viability [5] 106% | inhibition [6] 0.73% | RAM network inhibition [7] 6.53%

COc1ccccc1C(=O)Nc1nnc(-c2ccc(Cl)cc2)o1
inactive: growth inhibition [1] -2.96% | growth inhibition [2] 1.53% | viability increase [3] -1.3% | viability [4] 103% | viability [5] 98.1% | inhibition [6] 0.395% | RAM network inhibition [7] -0.25%

CCCNC(=O)CS(=O)Cc1nc(-c2ccccc2C)oc1C (stereo unspecified)
inactive: growth inhibition [1] -14.3% | growth inhibition [2] -5.72% | viability increase [3] 0.85% | viability [4] 94.2% | viability [5] 96.9% | inhibition [6] -0.325% | RAM network inhibition [7] 6.48%

c1ccc(-c2cnc(-c3cccnc3)o2)cc1
inactive: growth inhibition [1] 0.08% | growth inhibition [2] 7.29% | viability increase [3] -4.72% | viability [4] 95.5% | viability [5] 94.4% | inhibition [6] 2.12% | RAM network inhibition [7] 1.68%

CCn1nnc(NC(=O)c2ccc(C(C)(C)C)cc2)n1
inactive: growth inhibition [1] -24.7% | growth inhibition [2] -6.88% | viability increase [3] -0.53% | viability [4] 90.2% | viability [5] 90.9% | inhibition [6] 1.79% | RAM network inhibition [7] -0.37%

O=C(C1CC1)N1CCc2cc(Br)cc(S(=O)(=O)NC3CCCCC3)c21
inactive: growth inhibition [1] -3.11% | growth inhibition [2] -25.8% | viability increase [3] 1.71% | viability [4] 88.5% | viability [5] 89.4% | inhibition [6] 0.275% | RAM network inhibition [7] 5.54%

O=C(C1CCCN1S(=O)(=O)c1cccc2cccnc12)N1CCc2ccccc2C1 (stereo unspecified)
inactive: growth inhibition [1] -8.21% | growth inhibition [2] -13.1% | viability increase [3] -1.96% | viability [4] 92.3% | viability [5] 86.7% | inhibition [6] 0.745% | RAM network inhibition [7] 0.84%

COc1ccc(NC(=O)Nc2cccc3cccnc23)cc1
inactive: growth inhibition [1] -3.3% | growth inhibition [2] -0.385% | viability increase [3] -4.59% | viability [4] 88.5% | viability [5] 78% | inhibition [6] -0.39% | RAM network inhibition [7] 0.21%

COC(=O)c1ccccc1N(Cc1ccccc1)S(C)(=O)=O
inactive: growth inhibition [1] -3.77% | growth inhibition [2] -8.56% | viability increase [3] -4.02% | viability [4] 90.6% | viability [5] 105% | inhibition [6] -0.425% | RAM network inhibition [7] 1.83%

O=c1oc(-c2cc3ccccc3o2)nc2sc3c(c12)CCCC3
inactive: growth inhibition [1] -10.5% | growth inhibition [2] -6.6% | viability increase [3] 3.77% | viability [4] 74.4% | viability [5] 56.9% | inhibition [6] 2.1% | RAM network inhibition [7] 4.52%

CCCSCCCNC(=O)Cn1cc2c(n1)CCCCC2
inactive: growth inhibition [1] -3.9% | growth inhibition [2] 5.24% | viability increase [3] -2.42% | viability [4] 94% | viability [5] 93.2% | inhibition [6] -0.37% | RAM network inhibition [7] 3.05%

CCCCCOc1ccc(NC(=O)CCCC(=O)O)cc1
inactive: growth inhibition [1] -3.13% | growth inhibition [2] 2.42% | viability increase [3] -0.75% | viability [4] 91.1% | viability [5] 97.8% | inhibition [6] -0.545% | RAM network inhibition [7] 1.02%

O=C(NCc1ccccn1)C1CCN(S(=O)(=O)N2CCCC2)CC1
inactive: growth inhibition [1] -5.04% | growth inhibition [2] -10% | viability increase [3] -0.46% | viability [4] 109% | viability [5] 95.7% | inhibition [6] 0.3% | RAM network inhibition [7] 3.61%

CCCCN(C)c1nc(-c2ccco2)c2c(c1C#N)CC(C)(C)OC2
inactive: growth inhibition [1] -9.48% | growth inhibition [2] 0.09% | viability increase [3] -4.56% | viability [4] 96.3% | viability [5] 98.3% | inhibition [6] 1.63% | RAM network inhibition [7] -0.79%

COCC(C)NC(=O)c1cc(-c2ccc(O)cc2)on1 (stereo unspecified)
inactive: growth inhibition [1] -1.88% | growth inhibition [2] 4.68% | viability increase [3] -3.12% | viability [4] 105% | viability [5] 100% | inhibition [6] 2.48% | RAM network inhibition [7] 0.94%

COc1ccc2c(=O)c(N3C(=O)c4ccccc4C3=O)c(C)oc2c1
inactive: growth inhibition [1] -11.8% | growth inhibition [2] -0.32% | viability increase [3] -1.12% | viability [4] 94.2% | viability [5] 92.6% | inhibition [6] -0.25% | RAM network inhibition [7] 1.33%

CCN(CC)S(=O)(=O)c1ccc(S(=O)(=O)N2CCN(CCC#N)CC2)cc1
inactive: growth inhibition [1] -8.46% | growth inhibition [2] -3.54% | viability increase [3] -1.58% | viability [4] 99.6% | viability [5] 94.7% | inhibition [6] 1.38% | RAM network inhibition [7] -1.32%

CCNc1nc(NCC)nc(-n2nc(C)cc2C)n1
inactive: growth inhibition [1] 4.27% | growth inhibition [2] 4.28% | viability increase [3] -0.22% | viability [4] 100% | viability [5] 103% | inhibition [6] 0.2% | RAM network inhibition [7] 0.75%

Cn1c(=O)c2c(nc(SCCN3CCOCC3)n2Cc2ccc(Cl)cc2)n(C)c1=O
inactive: growth inhibition [1] -5.34% | growth inhibition [2] 16.6% | viability increase [3] -3.32% | viability [4] 87.8% | viability [5] 84.1% | inhibition [6] 2.31% | RAM network inhibition [7] -0.47%

Cc1cccc(CCNC(=O)C2CCC(CNc3c(N4CCCC4)c(=O)c3=O)CC2)c1 (stereo unspecified)
inactive: growth inhibition [1] -6.65% | growth inhibition [2] -3.19% | viability increase [3] -1.92% | viability [4] 99.4% | viability [5] 91.2% | inhibition [6] 1.26% | RAM network inhibition [7] 4.72%

Cn1c(Cn2c(=O)sc3ccccc32)nnc1SCC(=O)NC1CCCC1
inactive: growth inhibition [1] -9.37% | growth inhibition [2] -5.96% | viability increase [3] -1.04% | viability [4] 102% | viability [5] 103% | inhibition [6] 0% | RAM network inhibition [7] 3.56%

CC1Cc2ccccc2N1C1=NS(=O)(=O)c2ccccc21 (stereo unspecified)
inactive: growth inhibition [1] -3.44% | growth inhibition [2] -25.5% | viability increase [3] -1.97% | viability [4] 91.7% | viability [5] 96.5% | inhibition [6] 2.68% | RAM network inhibition [7] 7%

c1ccc(Nc2nc3ccccc3n3cnnc23)cc1
inactive: growth inhibition [1] -1.27% | growth inhibition [2] 10.2% | viability increase [3] -5.23% | viability [4] 86.1% | viability [5] 84.6% | inhibition [6] 2.09% | RAM network inhibition [7] -0.58%

Cc1oc2c(c1C(=O)NC(Cc1c[nH]c3ccccc13)C(=O)O)CCCC2 (stereo unspecified)
inactive: growth inhibition [1] -8.56% | growth inhibition [2] -5.62% | viability increase [3] -3.61% | viability [4] 100% | viability [5] 97.6% | inhibition [6] 1.37% | RAM network inhibition [7] 0.1%

N=c1oc2ccccc2cc1-c1nc2ccccc2c(=O)[nH]1
inactive: growth inhibition [1] 2.5% | growth inhibition [2] 1.96% | viability increase [3] 2.52% | viability [4] 94.3% | viability [5] 96.3% | inhibition [6] 2% | RAM network inhibition [7] 4.24%

CCc1ccc(NS(=O)(=O)c2cc(OC)ccc2OC)cc1
inactive: growth inhibition [1] -3.06% | growth inhibition [2] -9.52% | viability increase [3] -3.77% | viability [4] 66.6% | viability [5] 58.3% | inhibition [6] 0.68% | RAM network inhibition [7] 1.9%

CCOC(=O)c1ccc(NC(=O)NCCN2CCCCC2)cc1
inactive: growth inhibition [1] -0.03% | growth inhibition [2] -4.93% | viability increase [3] -0.32% | viability [4] 105% | viability [5] 100% | inhibition [6] 1.49% | RAM network inhibition [7] 3.62%
